Experimental data as given in ChEMBL document CHEMBL4689842, “EUbOPEN Chemogenomics Library wave 1” (2021).

Assays:
Assay type in all cases: toxicity, cell-based
Fibroblast [1] = assay: Multiplex assay against human fibroblast
Summary of the method: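 Live cells carried four stains from seeding: Hoechst33342, BioTracker Green Microtubule Cytoskeleton Dye, MitoTracker Red and Annexin V Alexa Fluor 680. They were imaged on a CQ1 microscope at 37°C and 5% CO2 after compound addition. Using CellPathfinder machine-learning gating, cells were split into Hoechst high-intensity objects or normal cells, normal cells into healthy, pyknosed or fragmented nuclei, and pyknosed cells into mitotic or apoptotic; tubulin, mitochondrial-mass and membrane-permeability phenotypes are per cents of healthy-nucleus cells.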

Fibroblast [2] = assay: Incucyte cell viability with human fibroblast; conditions: 10 µM, compound concentration 10 uM; further: filed as whole numbers so only -1 and 0 and 1 occur
HEK-293T = assay: Incucyte cell viability with HEK293T; conditions: human, 10 µM, compound concentration 10 uM; further: filed as whole numbers so only -1 and 0 and 1 occur
U2OS = assay: Incucyte cell viability with U2OS; conditions: human, 10 µM, compound concentration 10 uM; further: filed as whole numbers so only -1 and 0 and 1 occur
[3] = 12 h, 1 µM, compound concentration 1 uM, replicate 1
[4] = 12 h, 1 µM, compound concentration 1 uM, replicate 2
[5] = 12 h, 10 µM, compound concentration 10 uM, replicate 1
[6] = 12 h, 10 µM, compound concentration 10 uM, replicate 2
[7] = 24 h, 1 µM, compound concentration 1 uM, replicate 1
[8] = 24 h, 1 µM, compound concentration 1 uM, replicate 2
[9] = 24 h, 10 µM, compound concentration 10 uM, replicate 1
[10] = 24 h, 10 µM, compound concentration 10 uM, replicate 2
[11] = 48 h, 1 µM, compound concentration 1 uM, replicate 1
[12] = 48 h, 1 µM, compound concentration 1 uM, replicate 2
[13] = 48 h, 10 µM, compound concentration 10 uM, replicate 1
[14] = 48 h, 10 µM, compound concentration 10 uM, replicate 2
[15] = 0 h, replicate number 1, timepoint 0 hours
[16] = 6 h, replicate number 1, timepoint 6 hours
[17] = 12 h, replicate number 1, timepoint 12 hours
[18] = 18 h, replicate number 1, timepoint 18 hours
[19] = 24 h, replicate number 1, timepoint 24 hours

Structure (SMILES): O=C(O)c1ccc2cc(-c3ccc(O)c(C45CC6CC(CC(C6)C4)C5)c3)ccc2c1 [O-DEMETHYLATED ADAPALENE]
- Population Apoptotic (%) (Fibroblast [1]; [3]): 57%
- Population Fragmented Nuclei (%) (Fibroblast [1]; [3]): 36%
- Population Healthy Nuclei (%) (Fibroblast [1]; [3]): 20%
- Population Hoechst High Intensity Objects (%) (Fibroblast [1]; [3]): 18%
- Population Membrane Permeable-Phenotype (%) (Fibroblast [1]; [3]): 31%
- Population Mitochondria Different-Phenotype (%) (Fibroblast [1]; [3]): 21%
- Population Mitotic Cells (%) (Fibroblast [1]; [3]): 42%
- Population Normal (%) (Fibroblast [1]; [3]): 81%
- Population Pyknosed Nuclei (%) (Fibroblast [1]; [3]): 43%
- Population Tubulin-Different-Phenotype (%) (Fibroblast [1]; [3]): 60%
- Total Cell Count (Fibroblast [1]; [3]): 249
- Population Apoptotic (%) (Fibroblast [1]; [4]): 100%
- Population Fragmented Nuclei (%) (Fibroblast [1]; [4]): 8%
- Population Healthy Nuclei (%) (Fibroblast [1]; [4]): 87%
- Population Hoechst High Intensity Objects (%) (Fibroblast [1]; [4]): 9%
- Population Membrane Permeable-Phenotype (%) (Fibroblast [1]; [4]): 6%
- Population Mitochondria Different-Phenotype (%) (Fibroblast [1]; [4]): 16%
- Population Mitotic Cells (%) (Fibroblast [1]; [4]): 0%
- Population Normal (%) (Fibroblast [1]; [4]): 90%
- Population Pyknosed Nuclei (%) (Fibroblast [1]; [4]): 3%
- Population Tubulin-Different-Phenotype (%) (Fibroblast [1]; [4]): 16%
- Total Cell Count (Fibroblast [1]; [4]): 62
- Population Apoptotic (%) (Fibroblast [1]; [5]): 72%
- Population Fragmented Nuclei (%) (Fibroblast [1]; [5]): 32%
- Population Healthy Nuclei (%) (Fibroblast [1]; [5]): 37%
- Population Hoechst High Intensity Objects (%) (Fibroblast [1]; [5]): 16%
- Population Membrane Permeable-Phenotype (%) (Fibroblast [1]; [5]): 44%
- Population Mitochondria Different-Phenotype (%) (Fibroblast [1]; [5]): 0%
- Population Mitotic Cells (%) (Fibroblast [1]; [5]): 27%
- Population Normal (%) (Fibroblast [1]; [5]): 83%
- Population Pyknosed Nuclei (%) (Fibroblast [1]; [5]): 30%
- Population Tubulin-Different-Phenotype (%) (Fibroblast [1]; [5]): 33%
- Total Cell Count (Fibroblast [1]; [5]): 115
- Population Apoptotic (%) (Fibroblast [1]; [6]): 100%
- Population Fragmented Nuclei (%) (Fibroblast [1]; [6]): 11%
- Population Healthy Nuclei (%) (Fibroblast [1]; [6]): 87%
- Population Hoechst High Intensity Objects (%) (Fibroblast [1]; [6]): 2%
- Population Membrane Permeable-Phenotype (%) (Fibroblast [1]; [6]): 1%
- Population Mitochondria Different-Phenotype (%) (Fibroblast [1]; [6]): 16%
- Population Mitotic Cells (%) (Fibroblast [1]; [6]): 0%
- Population Normal (%) (Fibroblast [1]; [6]): 97%
- Population Pyknosed Nuclei (%) (Fibroblast [1]; [6]): 1%
- Population Tubulin-Different-Phenotype (%) (Fibroblast [1]; [6]): 25%
- Total Cell Count (Fibroblast [1]; [6]): 83
- Population Apoptotic (%) (Fibroblast [1]; [7]): 53%
- Population Fragmented Nuclei (%) (Fibroblast [1]; [7]): 35%
- Population Healthy Nuclei (%) (Fibroblast [1]; [7]): 20%
- Population Hoechst High Intensity Objects (%) (Fibroblast [1]; [7]): 23%
- Population Membrane Permeable-Phenotype (%) (Fibroblast [1]; [7]): 29%
- Population Mitochondria Different-Phenotype (%) (Fibroblast [1]; [7]): 18%
- Population Mitotic Cells (%) (Fibroblast [1]; [7]): 46%
- Population Normal (%) (Fibroblast [1]; [7]): 76%
- Population Pyknosed Nuclei (%) (Fibroblast [1]; [7]): 43%
- Population Tubulin-Different-Phenotype (%) (Fibroblast [1]; [7]): 45%
- Total Cell Count (Fibroblast [1]; [7]): 236
- Population Apoptotic (%) (Fibroblast [1]; [8]): 100%
- Population Fragmented Nuclei (%) (Fibroblast [1]; [8]): 7%
- Population Healthy Nuclei (%) (Fibroblast [1]; [8]): 89%
- Population Hoechst High Intensity Objects (%) (Fibroblast [1]; [8]): 6%
- Population Membrane Permeable-Phenotype (%) (Fibroblast [1]; [8]): 6%
- Population Mitochondria Different-Phenotype (%) (Fibroblast [1]; [8]): 30%
- Population Mitotic Cells (%) (Fibroblast [1]; [8]): 0%
- Population Normal (%) (Fibroblast [1]; [8]): 93%
- Population Pyknosed Nuclei (%) (Fibroblast [1]; [8]): 3%
- Population Tubulin-Different-Phenotype (%) (Fibroblast [1]; [8]): 18%
- Total Cell Count (Fibroblast [1]; [8]): 60
- Population Apoptotic (%) (Fibroblast [1]; [9]): 57%
- Population Fragmented Nuclei (%) (Fibroblast [1]; [9]): 28%
- Population Healthy Nuclei (%) (Fibroblast [1]; [9]): 42%
- Population Hoechst High Intensity Objects (%) (Fibroblast [1]; [9]): 21%
- Population Membrane Permeable-Phenotype (%) (Fibroblast [1]; [9]): 55%
- Population Mitochondria Different-Phenotype (%) (Fibroblast [1]; [9]): 0%
- Population Mitotic Cells (%) (Fibroblast [1]; [9]): 42%
- Population Normal (%) (Fibroblast [1]; [9]): 78%
- Population Pyknosed Nuclei (%) (Fibroblast [1]; [9]): 29%
- Population Tubulin-Different-Phenotype (%) (Fibroblast [1]; [9]): 44%
- Total Cell Count (Fibroblast [1]; [9]): 113
- Population Apoptotic (%) (Fibroblast [1]; [10]): 0%
- Population Fragmented Nuclei (%) (Fibroblast [1]; [10]): 14%
- Population Healthy Nuclei (%) (Fibroblast [1]; [10]): 81%
- Population Hoechst High Intensity Objects (%) (Fibroblast [1]; [10]): 7%
- Population Membrane Permeable-Phenotype (%) (Fibroblast [1]; [10]): 7%
- Population Mitochondria Different-Phenotype (%) (Fibroblast [1]; [10]): 26%
- Population Mitotic Cells (%) (Fibroblast [1]; [10]): 100%
- Population Normal (%) (Fibroblast [1]; [10]): 92%
- Population Pyknosed Nuclei (%) (Fibroblast [1]; [10]): 3%
- Population Tubulin-Different-Phenotype (%) (Fibroblast [1]; [10]): 28%
- Total Cell Count (Fibroblast [1]; [10]): 83
- Population Apoptotic (%) (Fibroblast [1]; [11]): 78%
- Population Fragmented Nuclei (%) (Fibroblast [1]; [11]): 61%
- Population Healthy Nuclei (%) (Fibroblast [1]; [11]): 26%
- Population Hoechst High Intensity Objects (%) (Fibroblast [1]; [11]): 43%
- Population Membrane Permeable-Phenotype (%) (Fibroblast [1]; [11]): 2%
- Population Mitochondria Different-Phenotype (%) (Fibroblast [1]; [11]): 15%
- Population Mitotic Cells (%) (Fibroblast [1]; [11]): 21%
- Population Normal (%) (Fibroblast [1]; [11]): 56%
- Population Pyknosed Nuclei (%) (Fibroblast [1]; [11]): 12%
- Population Tubulin-Different-Phenotype (%) (Fibroblast [1]; [11]): 5%
- Total Cell Count (Fibroblast [1]; [11]): 267
- Population Apoptotic (%) (Fibroblast [1]; [12]): 71%
- Population Fragmented Nuclei (%) (Fibroblast [1]; [12]): 18%
- Population Healthy Nuclei (%) (Fibroblast [1]; [12]): 71%
- Population Hoechst High Intensity Objects (%) (Fibroblast [1]; [12]): 14%
- Population Membrane Permeable-Phenotype (%) (Fibroblast [1]; [12]): 11%
- Population Mitochondria Different-Phenotype (%) (Fibroblast [1]; [12]): 1%
- Population Mitotic Cells (%) (Fibroblast [1]; [12]): 28%
- Population Normal (%) (Fibroblast [1]; [12]): 85%
- Population Pyknosed Nuclei (%) (Fibroblast [1]; [12]): 9%
- Population Tubulin-Different-Phenotype (%) (Fibroblast [1]; [12]): 28%
- Total Cell Count (Fibroblast [1]; [12]): 87
- Population Apoptotic (%) (Fibroblast [1]; [13]): 85%
- Population Fragmented Nuclei (%) (Fibroblast [1]; [13]): 52%
- Population Healthy Nuclei (%) (Fibroblast [1]; [13]): 40%
- Population Hoechst High Intensity Objects (%) (Fibroblast [1]; [13]): 20%
- Population Membrane Permeable-Phenotype (%) (Fibroblast [1]; [13]): 35%
- Population Mitochondria Different-Phenotype (%) (Fibroblast [1]; [13]): 0%
- Population Mitotic Cells (%) (Fibroblast [1]; [13]): 14%
- Population Normal (%) (Fibroblast [1]; [13]): 79%
- Population Pyknosed Nuclei (%) (Fibroblast [1]; [13]): 7%
- Population Tubulin-Different-Phenotype (%) (Fibroblast [1]; [13]): 35%
- Total Cell Count (Fibroblast [1]; [13]): 116
- Population Apoptotic (%) (Fibroblast [1]; [14]): 66%
- Population Fragmented Nuclei (%) (Fibroblast [1]; [14]): 37%
- Population Healthy Nuclei (%) (Fibroblast [1]; [14]): 58%
- Population Hoechst High Intensity Objects (%) (Fibroblast [1]; [14]): 14%
- Population Membrane Permeable-Phenotype (%) (Fibroblast [1]; [14]): 24%
- Population Mitochondria Different-Phenotype (%) (Fibroblast [1]; [14]): 4%
- Population Mitotic Cells (%) (Fibroblast [1]; [14]): 33%
- Population Normal (%) (Fibroblast [1]; [14]): 85%
- Population Pyknosed Nuclei (%) (Fibroblast [1]; [14]): 3%
- Population Tubulin-Different-Phenotype (%) (Fibroblast [1]; [14]): 46%
- Total Cell Count (Fibroblast [1]; [14]): 99
- Growth Rate (Fibroblast [2]; [15]): 0
- Growth Rate (Fibroblast [2]; [16]): 0
- Growth Rate (Fibroblast [2]; [17]): 0
- Growth Rate (Fibroblast [2]; 12 h, replicate number 2, timepoint 12 hours): 1
- Growth Rate (Fibroblast [2]; [18]): 0
- Growth Rate (Fibroblast [2]; [19]): 0
- Growth Rate (HEK-293T; [15]): 1
- Growth Rate (HEK-293T; 0 h, replicate number 2, timepoint 0 hours): 0
- Growth Rate (HEK-293T; [16]): 0
- Growth Rate (HEK-293T; [17]): 0
- Growth Rate (HEK-293T; [18]): 0
- Growth Rate (HEK-293T; [19]): 0
- Growth Rate (U2OS; [15]): 0
- Growth Rate (U2OS; [17]): 1
- Growth Rate (U2OS; [18]): 1
- Growth Rate (U2OS; [19]): 0
